Neddyl block – inhibitors of human cullin neddylation | TR-FRET cullin neddylation, biochemical | P61081+Q13564 | calls only at 25 µM | hit rate 0.58% among 360,000; in the data active = inhibition above about 36%
Target sequence (P61081 whole entry, looked up): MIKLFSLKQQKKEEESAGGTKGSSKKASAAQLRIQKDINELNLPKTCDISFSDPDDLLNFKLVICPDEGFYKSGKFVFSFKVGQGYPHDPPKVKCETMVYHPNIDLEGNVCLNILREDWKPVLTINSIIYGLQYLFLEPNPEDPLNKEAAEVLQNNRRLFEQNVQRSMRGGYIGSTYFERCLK
Target sequence (Q13564 whole entry, looked up): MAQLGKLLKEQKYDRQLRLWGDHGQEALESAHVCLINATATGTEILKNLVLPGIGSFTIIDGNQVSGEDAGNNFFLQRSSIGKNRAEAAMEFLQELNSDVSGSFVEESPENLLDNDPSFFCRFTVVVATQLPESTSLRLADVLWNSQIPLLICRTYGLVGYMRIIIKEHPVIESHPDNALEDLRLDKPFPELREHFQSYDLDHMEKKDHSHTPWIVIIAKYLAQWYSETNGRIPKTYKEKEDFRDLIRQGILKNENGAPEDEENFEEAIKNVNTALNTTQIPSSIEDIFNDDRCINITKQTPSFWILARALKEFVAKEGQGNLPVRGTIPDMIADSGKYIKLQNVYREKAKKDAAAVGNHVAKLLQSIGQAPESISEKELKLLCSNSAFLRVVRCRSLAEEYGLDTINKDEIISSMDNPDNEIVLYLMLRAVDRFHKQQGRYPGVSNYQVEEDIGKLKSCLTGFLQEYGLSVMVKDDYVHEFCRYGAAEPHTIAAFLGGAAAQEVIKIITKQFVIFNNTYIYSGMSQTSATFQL
Apaf1 inhib – human Apaf-1 inhibition; O14727; reconstituted apoptosome caspase-3 activity, DEVD-Rh110 fluorescence; inhibition, % at 20 µM; hit rate 0.71% among 330,000; active = inhibition of at least 40% at 20 µM;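 note: plate controls were DMSO wells for no effect and DEVD-CHO caspase inhibitor wells for full effect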
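System – cell-free apoptosome with Apaf-1, procaspase-3 and caspase-9 · Buffer or medium – pH 7.5 Hepes buffer with CHAPS, BSA, DTT · Also added – cytochrome c with DEVD-Rh110 · Times – 30 min compound preincubation, 50 min activation, room temperature · Technique – Rh110 fluorescence intensity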
UBC13 polyUb – inhibitors of human UBC13 polyubiquitin chain formation; P61088; TR-FRET; inhibition, % at 20 µM; hit rate 0.47% among 330,000; in the data active = inhibition above about 45%, passing the limit was not always enough; inconclusive = no clear call, values can overlap the other calls
RAD54 branch – RAD54 (human) branch migration inhibition | RAD54 Holliday junction branch migration, FAM/BHQ fluorescence | AID 602329 | inhibition, % at 10.4 µM | hit rate 0.14% among 360,000 | Q92698;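 active = mean normalized replicate activity at least 40 and at least half of replicates scoring 40 or more; inconclusive = only one of the two criteria met; inactive = mean below 40 and under half of replicates reaching 40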;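 note: 0% = median of neutral control wells and 100% = median of positive control wells; inhibitors cause a drop in the FAM fluorescence signal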
RAD52 anneal inh – blocks human RAD52 DNA annealing. P43351. recombinant RAD52 DNA annealing, FRET fluorescence. inhibition, % at 18.7 µM. hit rate 0.46% among 360,000. AID 651710;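 active = every replicate showing at least 50% inhibition; inconclusive = mean inhibition at least 50% but not in every replicate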
FID counter – fluorescent intercalator displacement, NS3 helicase counter-screen. DNA fluorescent intercalator displacement, fluorescence. inhibition, % at 7.9 µM. hit rate 0.17% among 290,000. AID 1845; in the data active = inhibition above about 37%;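 note: 0% = vehicle and 100% = reference compound; higher means more ethidium bromide displaced from hairpin DNA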
Casp3 counter – caspase-3 inhibition (UBC13 counter-screen). shares compounds with UBC13 polyUb. Recombinant caspase-3, Caspase-Glo 3/7 luminescence, 60 min. inhibition, % at 20 µM. hit rate 4% among 1,400;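 active = mean inhibition across replicates above about 26%, limit read from the data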;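 note: plate controls were DMSO with caspase-3 for no effect and DMSO wells lacking enzyme for full effect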
UBC13 confirm – human UBC13 polyubiquitin inhibition, confirmed. inhibition, % at 10 µM. UBC13 polyubiquitination, TR-FRET, biochemical. shares compounds with UBC13 polyUb. hit rate 68% among 1,400; in the data active = inhibition above about 45%; inconclusive = no clear call, values can overlap the other calls
Apaf-1 inh conf – confirmation of Apaf-1 inhibitors; shares compounds with Apaf1 inhib; reconstituted apoptosome, caspase-3 DEVD-Rh110 fluorescence; inhibition, % at 20 µM; hit rate 25% among 1,800; AID 504614;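 active = mean inhibition of at least 40% at 20 µM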;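 note: plate controls were DMSO wells for no effect and DEVD-CHO caspase inhibitor control wells for full effect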
Rh110 interf inh – interferes with Rh110 fluorescence, flagging false Apaf-1 inhibitors; Rh110 fluorescence interference, quenched caspase reaction; 1,800 tested, under 10 active; activation (fluorescence interference), % at 20 µM; shares compounds with Apaf1 inhib;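 active = signal rise of 40% or more at 20 µM, treated as a fluorescence artifact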
Fluor interf inh – Apaf-1 inhibitor counter-screen fluorescence artifact. shares compounds with Apaf1 inhib. fluorescence interference counterscreen, Apaf-1 assay format. IC50, µM. 460 tested, under 10 active; call rule not given here
Rad54 DNA ctr – counter-screen for Rad54 inhibitors: DNA binding compounds. hit rate 8% among 460. Acridine orange-DNA displacement, fluorescence polarization, 20 min. AC50, µM (highest dose often 35 µM), without a hit: top-dose activity change, negative = DNA binding. AID 651673. shares compounds with RAD54 branch;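 active = signal drop giving an AC50 within twice the top valid tested concentration of each sample, actives reach about 35 µM in these data; inactive = activity opposite to expected, plus the rest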;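 note: polarization loss reports compound binding to salmon sperm DNA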
RAD52 DNA ctr – binds DNA, flagging false RAD52 inhibitor hits; shares compounds with RAD52 anneal inh; hit rate 8% among 1,000; Salmon sperm DNA/acridine orange FP displacement, DNA binding; AC50, µM;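 active = fitted half-maximal concentration for signal loss at or below twice the highest dose tested, in every separate run, actives reach about 64 µM in these data; inconclusive = runs disagree, or flat partial signal loss, or poor fit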
* = called active by the depositor; i = inactive; ? = inconclusive; . = no result given; ! = a repeat was not active. In the library only some 1.6% were active in any assay of this set; here they are far more common.

SMILES	Neddyl block	Apaf1 inhib	UBC13 polyUb	RAD54 branch	RAD52 anneal inh	FID counter	Apaf-1 inh conf	Rh110 interf inh	others
COc1ccc(C2=Nn3c(nnc3-c3ccccc3F)SC2)cc1OC1CCCC1	i	47*	55*	8	-9	.	23	9	Casp3 counter=7;UBC13 confirm=40;RAD52 DNA ctr=i
Cc1c(CCOC(=O)C23CC4(C)CC(C)(CC(C)(C4)C2)C3)sc[n+]1CC(=O)c1ccccc1	i	33	70*	.	27	-1	.	.	Casp3 counter=-4;UBC13 confirm=88*
CCN1CCN(Cc2ccc(NC(=O)c3ccc(C)c(NC(=O)C(=O)c4c[nH]c5ccccc45)c3)cc2C(F)(F)F)CC1	i	74*	53*	5	99*!	30	35	1	Casp3 counter=-5;UBC13 confirm=96*;RAD52 DNA ctr=i
COc1cccc(-c2nc(N3CCCCC3C)c3ccccc3n2)c1O (stereo not given)	i	12	-2	5	.	-3	.	.
C#CCOCCOCCOCCNc1nc(N2CCN(C(=O)C([C@@H](C)O)n3cc([C@@H](N)CCCCN)nn3)CC2)nc(N2CCN(C(=O)[C@H](CO)n3cc([C@@H](N)C(C)C)nn3)CC2)n1 (stereo not given in full)	i	53*	105*	7	58*	.	8	3	Casp3 counter=-5;UBC13 confirm=111*
COc1cccc(-c2cc3nc(NCCCN(C)C)n(C)c(=O)c3s2)c1	i	.	.	62*	79*	.	.	.	Rad54 DNA ctr=-2%;RAD52 DNA ctr=?
COCC(=O)N(C)C[C@@H]1Oc2ncc(-c3ccc(C)cc3)cc2C(=O)N([C@H](C)CO)C[C@@H]1C	.	.	.	-2	4	.	.	.
COc1ccc(C(=O)N/N=C/c2cccnc2)cc1	i	6	-3	-12	-1	-9	.	.
COc1ccc2nc(C)cc(Nc3ccccc3OC)c2c1	i	.	.	4	-12	.	.	.
CN(C)CCCNc1cc(O)c2ncccc2c1	i	77*	?	-1	70*	.	55*	3	Fluor interf inh=>100;RAD52 DNA ctr=i
CC(NC(=O)Cc1ccccc1)c1ccccc1 (stereo not given)	i	-1	3	6	3	-3	.	.
Cc1ccccc1NC1=C/C(=N\S(=O)(=O)c2cccs2)c2ccccc2C1=O	i	97*	-167	7	.	6	99*	-7	Fluor interf inh=>100
COc1ccc(Nc2nc(N3CCN(S(C)(=O)=O)CC3)nc3ccccc23)c(OC)c1	.	-4	4	10	0	0	.	.
CN(C)CCNC(=O)c1cc2c(s1)-c1ccc(Cl)cc1SC2	.	30	62*	57*	81*	25	.	.	Casp3 counter=-2;UBC13 confirm=73*;Rad54 DNA ctr=8%;RAD52 DNA ctr=?
COc1ccc(C(=O)c2c3ccccc3[n+]([O-])n2CCCN)cc1	i	8	-12	-11	0	.	.	.
C[C@H]1CCCCO[C@H](CN(C)Cc2ccc(C(=O)O)cc2)[C@@H](C)CN([C@@H](C)CO)C(=O)c2cc(NS(=O)(=O)c3ccc(Cl)cc3)ccc2O1	.	.	.	-6	9	.	.	.
CCn1c(SCC(=O)Nc2ccc(C)cc2)nc2sc3c(c2c1=O)CCN(C)C3	i	-4	21	13	-22	12	.	.
COCC(=O)O[C@]1(CCN(C)CCCc2nc3ccccc3[nH]2)CCc2cc(F)ccc2[C@@H]1C(C)C	i	54*	67*	22	54*	.	23	4	Casp3 counter=-2;UBC13 confirm=60*;RAD52 DNA ctr=i
CC1CCCC(NC(=O)COc2ncnc3ccccc23)C1C (stereo not given)	i	3	-4	3	-5	.	.	.
CCCCCN=C(N)N/N=C/c1c[nH]c2ccc(OC)cc12	i	78*	107*	24	56*	.	.	.	Casp3 counter=-5;UBC13 confirm=111*;RAD52 DNA ctr=i
CN(C)CCCN1c2ccccc2Sc2ccc(Cl)cc21	i	42*	18	26	101*	21	16	8	RAD52 DNA ctr=i
COc1ccc(Nc2ccc(Nc3ccc(OC)cc3)nn2)cc1	i	6	4	8	5	3	.	.
Cc1cc2cc(CNC(=O)NC3CCCCC3)ccc2n1C	i	51*	7	11	66*	-17	16	11	RAD52 DNA ctr=i
CCCCCCOc1ccc(/C(C)=N/NC2=NCCN2)cc1	i	38	60*	44	54*	23	.	.	Casp3 counter=-3;UBC13 confirm=85*;RAD52 DNA ctr=i
CCCCCCCCCCCCC/C=C/[C@@H](O)[C@@H](N)CO	i	79*	108*	8	55*	.	37	18	Casp3 counter=-3;UBC13 confirm=114*;RAD52 DNA ctr=i
SMILES	Neddyl block	Apaf1 inhib	UBC13 polyUb	RAD54 branch	RAD52 anneal inh	FID counter	Apaf-1 inh conf	Rh110 interf inh	others
CN(C)CCCN(C(=O)c1ccc(C(=O)c2ccccc2)cc1)c1nc2cc3c(cc2s1)OCCO3	i	17	92*	31	73*	30	.	.	Casp3 counter=5;UBC13 confirm=112*;RAD52 DNA ctr=i
OCCN1CCN(CCCN2c3ccccc3Sc3ccc(Cl)cc32)CC1	i	46*	90*	12	102*	18	5	8	Casp3 counter=-4;UBC13 confirm=99*;RAD52 DNA ctr=i
COCC(=O)Nc1ccc2c(c1)[C@@H]1C[C@H](CC(=O)NCC3CC3)O[C@@H](CO)[C@@H]1O2	.	.	.	-10	-6	.	.	.
CCOC(=O)N1CCN(C(=O)C(=O)Nc2sc3c(c2C(=O)O)CC(C)(C)OC3)CC1	i	4	-7	4	-12	-51	.	.
C[C@@H]1CN([C@@H](C)CO)C(=O)c2cc(NS(C)(=O)=O)ccc2O[C@@H](C)CCCCO[C@H]1CN(C)C(=O)CCC(F)(F)F	.	.	.	-14	1	.	.	.
COc1ccc(NS(=O)(=O)c2ccc(C)c(NC(=O)CN3C(=O)NC4(CCCC4)C3=O)c2)cc1	i	82*	106*	4	24	.	58*	2	Casp3 counter=0;UBC13 confirm=55*;Fluor interf inh=>100
COc1cc(OC)cc(-c2sc3ccc(OC)cc3c2C#CC2(N)CCCCC2)c1	i	67*	84*	5	-55	.	23	2	Casp3 counter=3;UBC13 confirm=77*;RAD52 DNA ctr=i
CCCCCc1ccc(OCCCC[n+]2cccc(C)c2)c(CCCCC)c1	i	61*	59*	.	76*	41*	40*	9	Casp3 counter=-3;UBC13 confirm=90*;Fluor interf inh=>100;RAD52 DNA ctr=i
Cc1cc(C)nc(SCC(=O)Nc2sc3c(c2C#N)CCC(C)C3)n1 (stereo not given)	i	24	3	-5	.	-14	.	.
